Test results: ChEMBL document CHEMBL5647697, “Akt inhibition synergizes with polycomb repressive complex 2 inhibition in the treatment of multiple myeloma” (2019)
The source made the active and inactive calls. No cut-off for these calls is given here.

Assays:
MM1.S [1] = assay: Cytotoxicity against human MM1.S cells assessed as reduction in cell viability at 0.3125 to 10 micromol/L after 48 hrs by MTS assay; assay type: functional, cell-based; details: dose 0.3125-10 µmol/L
Method in brief: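 Seven myeloma lines (MM.1S, H929, OPM2/BTZ among them) exposed to TAS-117 at increasing concentrations up to 10 μmol/L for 48 h. Viability read by MTS against an untreated control; mean ± SD of triplicates.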

[2] = target: Serine/threonine-protein kinase AKT (Homo sapiens) (UniProt P31751+Q9Y243+P31749); assay: Inhibition of Akt phosphorylation in human MM1.S cells at 0.3 to 5 micromol/L for 6 to 48 hrs by Western blot analysis; assay type: cell-based; details: dose 0.3-5 µmol/L, time 6-48 hrs
Chain of Serine/threonine-protein kinase AKT (Homo sapiens) (P31749 whole entry, looked up): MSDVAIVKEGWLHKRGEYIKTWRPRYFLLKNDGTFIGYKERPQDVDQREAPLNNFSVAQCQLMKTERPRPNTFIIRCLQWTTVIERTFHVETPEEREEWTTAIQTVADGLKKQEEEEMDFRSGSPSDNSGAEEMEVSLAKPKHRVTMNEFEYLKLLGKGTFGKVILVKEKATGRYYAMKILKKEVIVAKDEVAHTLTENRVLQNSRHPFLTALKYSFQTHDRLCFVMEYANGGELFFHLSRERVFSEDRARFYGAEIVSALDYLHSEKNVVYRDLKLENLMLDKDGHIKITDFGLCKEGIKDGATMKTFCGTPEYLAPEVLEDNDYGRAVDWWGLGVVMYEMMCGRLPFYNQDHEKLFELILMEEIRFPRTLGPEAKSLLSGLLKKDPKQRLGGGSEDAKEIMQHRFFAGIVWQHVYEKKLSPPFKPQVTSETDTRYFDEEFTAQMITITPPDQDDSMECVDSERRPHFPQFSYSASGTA
Chain of Serine/threonine-protein kinase AKT (Homo sapiens) (P31751 whole entry, looked up): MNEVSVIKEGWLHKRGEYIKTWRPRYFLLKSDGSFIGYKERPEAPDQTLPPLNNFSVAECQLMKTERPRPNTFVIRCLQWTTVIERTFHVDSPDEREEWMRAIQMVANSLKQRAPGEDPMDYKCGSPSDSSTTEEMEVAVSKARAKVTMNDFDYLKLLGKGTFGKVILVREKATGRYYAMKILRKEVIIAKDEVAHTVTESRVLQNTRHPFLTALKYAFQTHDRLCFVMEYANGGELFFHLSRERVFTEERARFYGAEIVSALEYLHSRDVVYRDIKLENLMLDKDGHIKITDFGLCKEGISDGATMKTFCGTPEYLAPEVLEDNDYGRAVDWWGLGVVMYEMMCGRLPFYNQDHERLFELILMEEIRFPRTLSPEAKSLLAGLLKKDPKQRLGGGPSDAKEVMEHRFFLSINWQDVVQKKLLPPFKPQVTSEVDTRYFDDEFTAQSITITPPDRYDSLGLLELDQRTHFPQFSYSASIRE
Chain of Serine/threonine-protein kinase AKT (Homo sapiens) (Q9Y243 whole entry, looked up): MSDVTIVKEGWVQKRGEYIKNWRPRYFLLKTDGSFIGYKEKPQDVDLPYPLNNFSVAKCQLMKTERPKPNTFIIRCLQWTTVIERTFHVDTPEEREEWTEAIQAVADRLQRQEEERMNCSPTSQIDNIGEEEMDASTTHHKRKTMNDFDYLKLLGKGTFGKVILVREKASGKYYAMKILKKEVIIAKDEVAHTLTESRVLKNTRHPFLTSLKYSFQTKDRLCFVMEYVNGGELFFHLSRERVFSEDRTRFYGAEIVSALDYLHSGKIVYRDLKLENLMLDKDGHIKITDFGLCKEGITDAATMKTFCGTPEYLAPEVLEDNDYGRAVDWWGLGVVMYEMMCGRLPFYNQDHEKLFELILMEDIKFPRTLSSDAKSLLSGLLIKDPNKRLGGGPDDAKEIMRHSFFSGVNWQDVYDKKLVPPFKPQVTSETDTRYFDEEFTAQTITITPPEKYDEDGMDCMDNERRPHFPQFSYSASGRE
Method in brief: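 MM.1S and H929 cells were treated with graded doses for 48 h, or with 5 μmol/L for the stated times. Lysates were immunoblotted, with GAPDH, total Akt and H3 as loading controls.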

MM1.S [3] = assay: Downregulation of E2F1 mRNA expression in human MM1.S cells incubated at 0.3 to 3 micromol/L for 24 hrs by qRT-PCR analysis; assay type: functional, cell-based; details: dose 0.3-3 µmol/L
Method in brief: (§1)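 MM.1S and H929 cells given TAS-117 at the indicated doses for 24 h. mRNA measured by RT-qPCR, fold change after normalization to GAPDH; SD of triplicates; significance versus untreated control.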

NCI-H929 [4] = assay: Downregulation of E2F2 mRNA expression in human NCI-H929 cells incubated at 0.3 to 3 micromol/L for 24 hrs by qRT-PCR analysis; assay type: functional, cell-based; details: dose 0.3-3 µmol/L; method in brief: as §1
OPM-2/BTZ [5] = assay: Downregulation of E2F1 mRNA expression in human OPM-2/BTZ cells incubated at 0.3 to 3 micromol/L for 48 hrs by qRT-PCR analysis; assay type: functional, cell-based; details: dose 0.3-3 µmol/L
MM1.S [6] = assay: Downregulation of CDK1 protein expression in human MM1.S cells incubated at 0.3 to 3 micromol/L for 48 hrs by Western blot analysis; assay type: functional, cell-based; details: dose 0.3-3 µmol/L
Method in brief: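 MM.1S and H929 cells given TAS-117 at the indicated doses for 48 h. Protein levels assessed by immunoblot.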

MM1.S [7] = assay: Upregulation of p27 protein expression in human MM1.S cells incubated at 0.3 to 3 micromol/L for 48 hrs by Western blot analysis; assay type: functional, cell-based; details: dose 0.3-3 µmol/L
MM1.S [8] = assay: Synergistic activity against human MM.1S cells assessed as combination index […] in presence of 2.5 uM UNC1999 […] […] compound addition at 0.125 uM incubated for 48 hrs by MTT assay; assay type: functional
Method in brief: (§2)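 Cells were exposed to the EZH2/EZH1 inhibitor (UNC1999 or GSK126) for 72 h in total, with the Akt inhibitor added for the last 48 h. Viability was read by MTS assay relative to untreated control cells, in triplicate. The combination index for each dose pair came from isobologram analysis.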

MM1.S [9] = assay: Synergistic activity against human MM.1S cells assessed as combination index […] at 0.25 uM incubated for 48 hrs by MTT assay; assay type: functional; method in brief: as §2
MM1.S [10] = assay: Synergistic activity against human MM.1S cells assessed as combination index […] in presence of 2.5 uM UNC1999 […] at 0.5 uM incubated for 48 hrs by […]; assay type: functional; method in brief: as §2
MM1.S [11] = assay: Synergistic activity against human MM.1S cells assessed as combination index […] in presence of 5 uM UNC1999 for 72 hrs […] at 0.25 uM incubated for 48 hrs by MTT assay; assay type: functional; method in brief: as §2
MM1.S [12] = assay: Synergistic activity against human MM.1S cells assessed as combination index […] at 0.125 uM incubated for 48 hrs by […]; assay type: functional; method in brief: as §2
NCI-H929 [13] = assay: Synergistic activity against human NCI-H929 cells assessed as combination index […] at 0.25 uM incubated for 48 hrs by […]; assay type: functional; method in brief: as §2
NCI-H929 [14] = assay: Synergistic activity against human NCI-H929 cells assessed as combination index […] in presence of 5 uM GSK126 […] compound addition at 0.125 uM incubated for 48 hrs by […]; assay type: functional; method in brief: as §2
OPM-2/BTZ [15] = assay: Synergistic activity against human OPM-2/BTZ cells assessed as combination index preincubated in presence of 1.25 uM GSK126 for 72 hrs followed by compound addition at 1 uM incubated for 48 hrs by MTT assay; assay type: functional
OPM-2/BTZ [16] = assay: Synergistic activity against human OPM-2/BTZ cells assessed as combination index preincubated in presence of 2.5 uM GSK126 for 72 hrs followed by compound addition at 1 uM incubated for 48 hrs by MTT assay; assay type: functional
OPM-2/BTZ [17] = assay: Synergistic activity against human OPM-2/BTZ cells assessed as combination index preincubated in presence of 2.5 uM GSK126 for 72 hrs followed by compound addition at 2 uM incubated for 48 hrs by MTT assay; assay type: functional
OPM-2 = assay: Synergistic activity against human OPM-2 cells assessed as combination index preincubated in presence of 5 uM GSK126 for 72 hrs followed by compound addition at 2.5 uM incubated for 48 hrs by MTT assay; assay type: functional
MM1.S [18] = assay: Induction of apoptosis in human MM1.S cells assessed as viable cells preincubated in presence of 5 micromol/L UNC1999 for 48 hrs followed by compound addition at 2 micromol/L incubated for 12 hrs by annexin V/PI staining based flow cytometry (reference value: 88.2%); assay type: functional; details: dose 2 µmol/L, at 2 µM
MM1.S [19] = assay: Upregulation of EZH1 mRNA expression in human MM1.S cells at 0.03 to 3 micromo/L at 6 to 48 hrs by qRT-PCR analysis; assay type: functional, cell-based; details: dose 0.03-3 µmol/L, time 6-48 hrs
Method in brief: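 EZH1 mRNA was measured by qRT-PCR in MM.1S and H929 cells. Dose series: cells were treated with graded TAS-117 for 24 h. Time course: cells were treated with 3 μmol/L for the indicated times. Fold change is after GAPDH normalization, relative to the untreated control. Data are SD of triplicates.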

OPM-2/BTZ [20] = assay: Upregulation of EZH1 protein expression in human OPM-2/BTZ cells at 0.03 to 3 micromol/L after 48 hrs by Western blot analysis; assay type: functional, cell-based; details: dose 0.03-3 µmol/L
NCI-H929 [21] = assay: Upregulation of CDKN1B mRNA expression in human NCI-H929 cells at 1 micromol/L after 24 hrs by qRT-PCR analysis; assay type: functional, cell-based; details: dose 1.0 µmol/L
Method in brief: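 Cells were exposed to 1 μmol/L TAS-117 for 24 h. mRNA of FOXO3, FOXO4, BIM and CDKN1B was measured by qRT-PCR in H929 cells. Fold change is relative to the untreated control after normalization to GAPDH. Data are SD of triplicates.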

MM1.S [22] = assay: Upregulation of FOXO4 […] expression in human MM1.S cells assessed as enhanced nuclear accumulation at 1 micromol/L after 24 hrs by immunofluorescence staining; assay type: functional, cell-based; details: dose 1.0 µmol/L
NCI-H929 [23] = assay: Induction of apoptosis in human NCI-H929 cells assessed as early apoptotic cells at 5 micromol/L incubated for 48 hrs by annexin V/PI staining based flow cytometry (reference value: 0.37%); assay type: functional; details: dose 5 µmol/L, at 5 µM
NCI-H929 [24] = assay: Induction of apoptosis in human NCI-H929 cells assessed as late apoptotic cells at 2 micromol/L incubated for 12 hrs by annexin V/PI staining based flow cytometry (reference value: […]%); assay type: functional; details: dose 2 µmol/L
NCI-H929 [25] = assay: Induction of apoptosis in human NCI-H929 cells assessed as live cells at 2 micromol/L incubated for 12 hrs by annexin V/PI staining based flow cytometry (reference value: 95.6%); assay type: functional; details: dose 2 µmol/L, at 2 µM

Which Activity (MM1.S [1]) does the source give for C[C@]1(O)C[C@@](N)(c2ccc(-c3nc4n(c3-c3ccccc3)COc3ccncc3-4)cc2)C1 [PIFUSERTIB] here?
The Activity was “Active”.

What about the inhibition [2] of the same molecule?
Its inhibition is “Active”.

What about the Activity (MM1.S [3]) of the same molecule?
The Activity was “Active”.

And the Activity (NCI-H929 [4])?
The Activity was “Active”.

And the Activity (OPM-2/BTZ [5])?
The Activity was “Active”.

And the Activity (MM1.S [6])?
Its Activity is “Active”.

What about the Activity (MM1.S [7]) of the same molecule?
Its Activity is “Active”.

And the CI (MM1.S [8])?
Its CI is 0.217.

What about the CI (MM1.S [9]) of the same molecule?
Its CI is 0.307.

What about the CI (MM1.S [10]) of the same molecule?
The CI was 0.277.

And the CI (MM1.S [11])?
The CI was 0.237.

And the CI (MM1.S [12])?
The CI was 1.08.

And the CI (NCI-H929 [13])?
The CI was 0.778.

What about the CI (NCI-H929 [14]) of the same molecule?
The CI was 7.124.

And the CI (OPM-2/BTZ [15])?
Its CI is 0.923.

And the CI (OPM-2/BTZ [16])?
Its CI is 0.359.

What about the CI (OPM-2/BTZ [17]) of the same molecule?
Its CI is 0.205.

What about the CI (OPM-2) of the same molecule?
The CI was 2.74.

And the Activity (MM1.S [18])?
The Activity was 33%.

And the Activity (MM1.S [19])?
The Activity was “Dose-Dependent Effect”.

And the Activity (OPM-2/BTZ [20])?
Its Activity is “Active”.

What about the Activity (NCI-H929 [21]) of the same molecule?
The Activity was “Active”.

What about the Activity (MM1.S [22]) of the same molecule?
The Activity was “Active”.

And the Activity (NCI-H929 [23])?
Its Activity is 9.69%.

What about the Activity (NCI-H929 [24]) of the same molecule?
The Activity was 3.42%.

And the Activity (NCI-H929 [25])?
Its Activity is 91.7%.
